Measured values reported in ChEMBL document CHEMBL1153063 (Bioorg Med Chem Lett, 2009).

Legend:
[1] = target: Neuronal acetylcholine receptor subunit alpha-7 (Rattus norvegicus, UniProt Q05941); test: Displacement of [125I]BTX from rat alpha7 nAChR expressed in rat GH4C1 cells; type: cell-based, GH4-C1
Outline: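 GH₄C₁ cell binding with [¹²⁵I]-BTX; six-point dose–response curve in triplicate, values averaged.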

[2] = target: Neuronal acetylcholine receptor subunit alpha-7 (Rattus norvegicus) (UniProt Q05941); test: Agonist activity at rat alpha7 nAChR expressed in Xenopus oocytes at 32 uM by two-electrode voltage clamp technique relative to nicotine; type: functional, cell-based; details: Oocyte
Outline: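 Rat alpha7 nAChR cRNA (10–50 ng) injected into Xenopus oocytes defolliculated with collagenase (1.3 mg/mL, 3 h); oocytes kept in Barth's saline up to 2 weeks. Test compounds applied at 32 µM.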

[3] = target: Neuronal acetylcholine receptor; alpha4/beta2 (Rattus norvegicus, UniProt P09483+P12390); test: Displacement of L-[3H]Nicotine from alpha4beta2 nAChR in rat brain homogenate by rapid filtration method; type: tissue-based
[4] = target: Neuronal acetylcholine receptor subunit alpha-3 (Homo sapiens, UniProt P32297); test: Displacement of [3H]epibatidine from alpha3 nAChR in human IMR32 cells; type: cell-based, IMR-32
Outline: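 IMR32 cell binding with [³H]-epibatidine; six-point dose–response curve in triplicate, values averaged.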

[5] = Octanol-aqueous buffer partition coefficient, log D at pH 7.4; type: physicochemical
[6] = Aqueous solubility of the compound; type: physicochemical; details: buffer
hERG (KCNH2) = hERG (KCNH2) (Homo sapiens, UniProt Q12809); test: Displacement of [3H]dofetilide from human ERG expressed in HEK293 cells at 10 uM; type: cell-based; details: HEK293 cells expressing human ERG, probe [3H]dofetilide
Outline: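 Binding of [³H]dofetilide to hERG stably expressed in HEK293 cells; reported as percent inhibition of binding.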

[7] = target: T1, 5-hydroxytryptamine receptor 3A (Homo sapiens, UniProt P46098); test: Displacement of [3H]LY278584 from human 5HT3 receptor expressed in HEK293 cells; type: cell-based
T1 sequence (P46098 whole entry): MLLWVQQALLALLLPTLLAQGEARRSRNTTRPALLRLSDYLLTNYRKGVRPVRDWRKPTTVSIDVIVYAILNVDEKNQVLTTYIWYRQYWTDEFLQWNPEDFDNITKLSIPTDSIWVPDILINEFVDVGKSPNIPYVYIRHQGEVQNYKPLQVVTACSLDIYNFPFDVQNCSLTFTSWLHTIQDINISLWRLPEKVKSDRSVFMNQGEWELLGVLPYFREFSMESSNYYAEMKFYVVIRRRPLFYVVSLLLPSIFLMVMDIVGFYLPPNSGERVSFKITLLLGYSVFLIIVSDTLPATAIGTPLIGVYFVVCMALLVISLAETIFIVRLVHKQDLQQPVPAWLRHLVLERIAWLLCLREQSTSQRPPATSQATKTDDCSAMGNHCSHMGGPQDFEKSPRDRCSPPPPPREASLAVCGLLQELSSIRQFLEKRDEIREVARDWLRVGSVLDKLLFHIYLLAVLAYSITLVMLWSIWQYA
Outline: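 HEK293 cells expressing human 5-HT₃; [³H]-LY278584 binding, six-point dose–response curve in triplicate, values averaged.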

[8] = Intrinsic clearance in human liver microsomes at 1 uM at pH 7.4 after 30 mins; type: ADME, Microsome
Outline: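 Pooled liver microsomes in phosphate buffer pH 7.4, 1 μM substrate; sampled at 30 min.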

[9] = Drug concentration in Sprague-Dawley rat brain at 5 mg/kg, sc after 1 hr; type: ADME, organism-based; parameters: dose 5 mg/kg, route subcutaneous; details: read-out: Drug uptake
Outline: (§1)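 Male Sprague-Dawley rats (n = 3) given 5 mg/kg s.c.; brain, plasma and CSF levels assessed 1 h post dose.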

[10] = Plasma concentration in Sprague-Dawley rat at 5 mg/kg, sc after 1 hr; type: ADME, organism-based; parameters: dose 5 mg/kg, route subcutaneous; outline: as §1
[11] = Ratio of drug level in brain to plasma in Sprague-Dawley rat at 5 mg/kg, sc after 1 hr; type: ADME, organism-based; parameters: dose 5 mg/kg, route subcutaneous
Outline: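 Male Sprague-Dawley rats (n = 3) received a single subcutaneous dose of 5 mg/kg. Brain, plasma and CSF drug levels were assessed 1 h post dose, and the brain level was expressed relative to the plasma level.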

[12] = Drug concentration in Sprague-Dawley rat CSF at 5 mg/kg, sc after 1 hr; type: ADME, organism-based, Cerebrospinal fluid; parameters: dose 5 mg/kg, route subcutaneous; details: read-out: Drug uptake; outline: as §1

Chain of Neuronal acetylcholine receptor subunit alpha-7 (Q05941 whole entry): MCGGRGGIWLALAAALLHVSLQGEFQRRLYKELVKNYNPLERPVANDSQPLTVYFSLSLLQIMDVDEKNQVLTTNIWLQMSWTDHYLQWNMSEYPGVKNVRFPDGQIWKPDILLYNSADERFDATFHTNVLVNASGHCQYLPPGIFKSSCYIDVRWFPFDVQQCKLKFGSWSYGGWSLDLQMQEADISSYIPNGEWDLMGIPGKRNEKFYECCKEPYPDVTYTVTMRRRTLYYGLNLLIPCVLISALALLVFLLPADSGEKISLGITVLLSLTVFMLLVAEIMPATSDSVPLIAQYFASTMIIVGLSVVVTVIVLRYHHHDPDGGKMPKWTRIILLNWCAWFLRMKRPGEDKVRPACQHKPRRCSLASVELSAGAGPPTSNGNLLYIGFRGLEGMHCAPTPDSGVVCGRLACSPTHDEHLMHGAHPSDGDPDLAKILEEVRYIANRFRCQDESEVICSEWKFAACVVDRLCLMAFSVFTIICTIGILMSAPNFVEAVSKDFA
Chain of Neuronal acetylcholine receptor subunit alpha-7 (Rattus norvegicus) (Q05941 whole entry): as above
Chain of Neuronal acetylcholine receptor; alpha4/beta2 (P09483 whole entry): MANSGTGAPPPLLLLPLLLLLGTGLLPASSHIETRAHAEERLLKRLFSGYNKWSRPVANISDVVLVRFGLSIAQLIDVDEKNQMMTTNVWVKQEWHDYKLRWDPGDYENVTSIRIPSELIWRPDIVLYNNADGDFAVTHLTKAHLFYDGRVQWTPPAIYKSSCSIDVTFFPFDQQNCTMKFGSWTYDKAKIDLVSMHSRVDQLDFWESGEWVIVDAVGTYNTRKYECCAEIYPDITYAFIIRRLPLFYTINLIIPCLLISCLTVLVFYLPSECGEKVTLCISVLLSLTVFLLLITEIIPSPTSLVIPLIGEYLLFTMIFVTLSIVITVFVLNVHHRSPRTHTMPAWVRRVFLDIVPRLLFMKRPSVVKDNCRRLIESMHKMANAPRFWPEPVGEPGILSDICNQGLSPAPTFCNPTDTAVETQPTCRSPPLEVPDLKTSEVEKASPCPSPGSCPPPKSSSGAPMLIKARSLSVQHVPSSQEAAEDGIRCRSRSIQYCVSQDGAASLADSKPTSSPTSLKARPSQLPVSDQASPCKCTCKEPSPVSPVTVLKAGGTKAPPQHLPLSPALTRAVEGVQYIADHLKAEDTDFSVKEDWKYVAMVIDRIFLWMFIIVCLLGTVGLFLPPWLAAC
Chain of Neuronal acetylcholine receptor; alpha4/beta2 (P12390 whole entry): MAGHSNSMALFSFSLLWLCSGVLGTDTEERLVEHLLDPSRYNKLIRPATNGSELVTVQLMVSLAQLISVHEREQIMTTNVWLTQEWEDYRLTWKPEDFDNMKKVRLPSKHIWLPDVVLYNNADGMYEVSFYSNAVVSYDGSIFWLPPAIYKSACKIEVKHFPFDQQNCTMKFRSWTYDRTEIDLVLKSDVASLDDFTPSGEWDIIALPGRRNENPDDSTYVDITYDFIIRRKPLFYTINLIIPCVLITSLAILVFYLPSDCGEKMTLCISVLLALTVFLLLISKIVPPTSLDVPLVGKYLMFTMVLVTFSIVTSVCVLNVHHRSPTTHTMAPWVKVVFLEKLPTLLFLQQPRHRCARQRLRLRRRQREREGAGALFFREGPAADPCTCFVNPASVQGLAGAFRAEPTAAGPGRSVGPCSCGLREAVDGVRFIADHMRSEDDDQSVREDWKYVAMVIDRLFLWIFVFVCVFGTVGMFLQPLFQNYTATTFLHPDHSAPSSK
Chain of Neuronal acetylcholine receptor subunit alpha-3 (P32297 whole entry): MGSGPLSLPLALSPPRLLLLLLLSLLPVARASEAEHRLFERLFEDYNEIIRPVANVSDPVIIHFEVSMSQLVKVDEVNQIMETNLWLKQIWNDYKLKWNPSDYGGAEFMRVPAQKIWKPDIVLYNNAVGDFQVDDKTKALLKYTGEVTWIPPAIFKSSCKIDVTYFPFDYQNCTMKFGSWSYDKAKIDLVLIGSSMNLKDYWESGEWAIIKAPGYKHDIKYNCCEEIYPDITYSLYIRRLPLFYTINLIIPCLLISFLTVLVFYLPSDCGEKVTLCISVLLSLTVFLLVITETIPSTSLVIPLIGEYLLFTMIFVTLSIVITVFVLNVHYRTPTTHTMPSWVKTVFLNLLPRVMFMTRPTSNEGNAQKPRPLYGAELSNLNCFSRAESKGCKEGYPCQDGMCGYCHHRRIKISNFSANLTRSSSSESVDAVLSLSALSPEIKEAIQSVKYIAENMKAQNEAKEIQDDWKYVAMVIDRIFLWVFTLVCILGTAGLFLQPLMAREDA
Chain of hERG (KCNH2) (Q12809 whole entry): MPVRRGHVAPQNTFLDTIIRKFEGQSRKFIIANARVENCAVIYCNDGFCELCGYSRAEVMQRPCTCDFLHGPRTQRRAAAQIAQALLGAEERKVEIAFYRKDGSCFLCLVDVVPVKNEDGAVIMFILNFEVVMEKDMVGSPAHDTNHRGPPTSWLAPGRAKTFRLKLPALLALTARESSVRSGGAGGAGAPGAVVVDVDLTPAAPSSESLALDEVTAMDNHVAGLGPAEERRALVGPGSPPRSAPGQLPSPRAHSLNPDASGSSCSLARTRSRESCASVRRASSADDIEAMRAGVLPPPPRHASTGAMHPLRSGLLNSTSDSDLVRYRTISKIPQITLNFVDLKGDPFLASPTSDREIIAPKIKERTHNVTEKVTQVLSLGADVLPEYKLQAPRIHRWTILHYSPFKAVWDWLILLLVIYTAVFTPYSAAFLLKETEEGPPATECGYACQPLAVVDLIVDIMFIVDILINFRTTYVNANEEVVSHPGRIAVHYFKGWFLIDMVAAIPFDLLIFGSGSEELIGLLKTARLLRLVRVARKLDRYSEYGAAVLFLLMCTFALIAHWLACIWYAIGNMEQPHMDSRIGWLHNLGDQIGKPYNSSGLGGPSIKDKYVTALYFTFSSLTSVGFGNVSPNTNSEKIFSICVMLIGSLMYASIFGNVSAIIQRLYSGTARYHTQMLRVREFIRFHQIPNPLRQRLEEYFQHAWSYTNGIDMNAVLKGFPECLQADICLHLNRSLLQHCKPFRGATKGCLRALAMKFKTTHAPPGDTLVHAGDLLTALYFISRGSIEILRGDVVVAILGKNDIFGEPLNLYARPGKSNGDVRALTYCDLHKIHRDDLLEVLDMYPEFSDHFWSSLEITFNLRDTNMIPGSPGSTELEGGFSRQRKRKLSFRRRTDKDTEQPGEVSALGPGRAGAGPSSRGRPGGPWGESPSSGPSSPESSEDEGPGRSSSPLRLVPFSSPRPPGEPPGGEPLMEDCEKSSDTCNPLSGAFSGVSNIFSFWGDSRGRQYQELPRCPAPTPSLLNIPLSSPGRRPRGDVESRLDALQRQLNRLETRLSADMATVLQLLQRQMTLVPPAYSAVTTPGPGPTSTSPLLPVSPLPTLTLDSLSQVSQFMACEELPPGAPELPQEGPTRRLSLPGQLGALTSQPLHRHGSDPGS

| SMILES | Ki [1] | Activity [2] | IC50 [3] | other results |
| --- | --- | --- | --- | --- |
| O=C(Oc1ccccc1Cl)N1CCN2CCC1CC2 | 868 nM | – | – | – |
| O=C(Oc1ccc(F)cc1)N1CCN2CCC1CC2 | 537 nM | 100% | 1780 nM | – |
| O=C(Oc1cccc(Cl)c1)N1CCN2CCC1CC2 | 32 nM | 77% | 3500 nM | – |
| O=C(Oc1cccc(Br)c1)N1CCN2CCC1CC2 | 9.5 nM | 70% | – | – |
| O=S(=O)(c1ccc(Br)cc1)N1CCN2CCC1CC2 | > 4720 nM | – | – | – |
| COc1ccc(OC(=O)N2CCN3CCC2CC3)cc1 | 201 nM | 126% | – | – |
| O=C(Nc1ccc(Br)cc1)N1CCN2CCC1CC2 | 328 nM | – | – | – |
| O=C(Oc1ccccc1Br)N1CCN2CCC1CC2 | 725 nM | – | – | – |
| Cc1ccc(OC(=O)N2CCN3CCC2CC3)cc1 | 178 nM | 202% | – | – |
| O=C(c1ccccc1)c1cc(OC(=O)N2CCN3CCC2CC3)ccc1Br | 16 nM | 201% | 2040 nM | IC50 [4]: 1390 nM |
| O=C(Oc1ccc(Br)c(Cl)c1)N1CCN2CCC1CC2 | 33 nM | 203% | 7120 nM | IC50 [4]: 2090 nM |
| O=C(OCc1ccccc1)N1CCN2CCC1CC2 | 3350 nM | – | – | – |
| O=C(Oc1cccc(F)c1)N1CCN2CCC1CC2 | 35 nM | 47% | 1060 nM | – |
| O=C(Oc1ccc(Br)cc1)N1CCN2CCC1CC2 [SSR180711] | – | 158% | > 5000 nM | IC50 [4]: > 6480 nM; logD [5]: 2.1; solubility [6]: > 65 µg/mL; inhibition at 10 µM (hERG (KCNH2)): 46%; IC50 [7]: > 3160 nM; CLint scaled at 1 µM [8]: < 6.8 mL/min/kg; concentration at 1 h [9]: 5460 ng/g; concentration at 1 h [10]: 648 ng/mL; Kp at 1 h [11]: 9.1; concentration at 1 h [12]: 774 nM |
| O=C(Oc1ccc(Oc2ccccc2)cc1)N1CCN2CCC1CC2 | 212 nM | 241% | – | – |
| O=C(Oc1cccc(Oc2ccccc2)c1)N1CCN2CCC1CC2 | 13 nM | 40% | – | – |
| O=C(Oc1cccc(-c2ccccc2)c1)N1CCN2CCC1CC2 | 9 nM | 9% | – | – |
| S=C(Oc1ccccc1)N1CCN2CCC1CC2 | 749 nM | 28% | – | – |
| O=C(Oc1ccc(-c2cccnc2)cc1)N1CCN2CCC1CC2 | 203 nM | 189% | > 5000 nM | – |
| C[C@@H]1CN(C(=O)Oc2ccc(Br)cc2)CCN1 | > 5000 nM | < 0.1% | – | – |
| O=C(Oc1ccc(-c2ccccc2)cc1)N1CCN2CCC1CC2 | 215 nM | 111% | – | – |

| SMILES | Ki [1] | Activity [2] | IC50 [3] | other results |
| --- | --- | --- | --- | --- |
| O=C(c1ccccc1)c1cccc(OC(=O)N2CCN3CCC2CC3)c1 | 11 nM | 98% | 2610 nM | – |
| C[C@@H]1CN(C(=O)Oc2ccc(Br)cc2)C[C@H](C)N1 | > 5000 nM | < 0.1% | – | – |
| CN1CCCN(C(=O)Oc2ccc(Br)cc2)CC1 | > 5710 nM | 10% | – | – |
| O=C(Cc1ccc(Br)cc1)N1CCN2CCC1CC2 | > 5000 nM | 1.7% | – | – |
| O=C(Oc1ccc(-c2ccccn2)cc1)N1CCN2CCC1CC2 | 354 nM | 174% | – | – |
| O=c1c(Br)ccc2n1C[C@@H]1CNC[C@H]2C1 | – | – | – | IC50 [4]: 15.6 nM |
| O=C(Oc1ccc(-c2ccncc2)cc1)N1CCN2CCC1CC2 | 207 nM | 191% | – | – |
| COc1cccc(OC(=O)N2CCN3CCC2CC3)c1 | 79 nM | 26% | – | – |
| O=C(Nc1ccc(Br)cc1)OC1CN2CCC1C2 (configuration not stated) [QUINUCLIDINE CARBAMATE] | – | 90% | – | – |
| Cc1cccc(OC(=O)N2CCN3CCC2CC3)c1 | 25 nM | 46% | – | – |
| Cc1cc(OC(=O)N2CCN3CCC2CC3)ccc1Br | 50 nM | 83% | 7220 nM | IC50 [4]: 4020 nM |
| C[C@@H]1CN(C(=O)Oc2ccc(Br)cc2)[C@@H](C)CN1 | > 5000 nM | – | – | – |
| O=C(Oc1ccccc1)N1CCN2CCC1CC2 | 739 nM | 99% | 1040 nM | – |
| O=C(Oc1ccc(Cl)c(F)c1)N1CCN2CCC1CC2 | 86 nM | 110% | 6980 nM | IC50 [4]: 9960 nM |
| O=C(c1ccccc1)c1ccc(OC(=O)N2CCN3CCC2CC3)cc1 | 95 nM | 35% | – | – |
| O=C(Oc1ccc(Cl)cc1)N1CCN2CCC1CC2 | 79 nM | 145% | > 5000 nM | IC50 [4]: > 5000 nM |
| O=C(Oc1ccc(Cl)c(Cl)c1)N1CCN2CCC1CC2 | 31 nM | 195% | – | – |
| O=C(Oc1ccc2ccccc2c1)N1CCN2CCC1CC2 | 23 nM | 175% | 9880 nM | IC50 [4]: 4910 nM; logD [5]: 2.3; solubility [6]: > 65 µg/mL; inhibition at 10 µM (hERG (KCNH2)): 8%; IC50 [7]: > 3160 nM; CLint scaled at 1 µM [8]: 12 mL/min/kg; concentration at 1 h [9]: 5290 ng/g; concentration at 1 h [10]: 463 ng/mL; Kp at 1 h [11]: 11.6; concentration at 1 h [12]: 343 nM |
| O=C(Oc1ccc(Br)cc1)N1CCN2CCC(CC2)C1 | 763 nM | – | > 10000 nM | – |
| O=C(Oc1ccc(Br)cc1)N1CCCN2CCC1CC2 | 383 nM | 27% | > 10000 nM | – |
